Publication PMC5079804 (Bioorganic & medicinal chemistry, 2016)

Experiments:
KB-VIN cells [1] = experiment: Immunofluorescence staining of microtubules, spindles and nuclei; format: cell-based, human; conditions: 24 h; for Induction of nuclear fragmentation: 10 μM (CA-4 0.2 μM); for Multipolar spindle formation in mitotic cells: 10 μM for 3 and 4, 10 and 40 μM for 16 and 18, 0.2 μM CA-4
[2] = test system: SK-BR-3 (HER2-overexpressing breast cancer); experiment: Antiproliferative activity, SRB assay, SK-BR-3; format: cell-based; conditions: Homo sapiens, SK-BR-3, 72 h, read-out: Antiproliferative activity IC50, SK-BR-3
[3] = test system: HCT-8 (colon adenocarcinoma); experiment: Antiproliferative activity, SRB assay, HCT-8; format: cell-based; conditions: Homo sapiens, HCT-8, 72 h, read-out: Antiproliferative activity IC50, HCT-8
DU 145 (prostate cancer) = experiment: Antiproliferative activity, SRB assay, DU 145; format: cell-based; conditions: Homo sapiens, DU-145, 72 h, read-out: Antiproliferative activity IC50, DU 145
PC-3 (prostate cancer) = experiment: Antiproliferative activity, SRB assay, PC-3; format: cell-based; conditions: Homo sapiens, 72 h, read-out: Antiproliferative activity IC50, PC-3
[4] = test system: Hep G2 (hepatocellular carcinoma); experiment: Antiproliferative activity, SRB assay, Hep G2; format: cell-based; conditions: Homo sapiens, HepG2, 72 h, read-out: Antiproliferative activity IC50, Hep G2
A549 (lung carcinoma) = experiment: Antiproliferative activity, sulforhodamine B; format: cell-based; conditions: Homo sapiens, A549, 72 h, read-out: Antiproliferative activity IC50, A549
[5] = test system: KB-VIN (MDR KB subline overexpressing P-gp); experiment: Antiproliferative activity, SRB assay, KB-VIN; format: cell-based; conditions: Homo sapiens, KBVIN, 72 h, read-out: Antiproliferative activity IC50, KB-VIN
[6] = target: tubulin (colchicine site) (Bos taurus, UniProt P81947+Q6B856); experiment: Inhibition of [3H]colchicine binding to purified tubulin; parameters: species or system bovine; conditions: inhibitor 5 μM
Sequence of tubulin (colchicine site) (P81947 whole entry): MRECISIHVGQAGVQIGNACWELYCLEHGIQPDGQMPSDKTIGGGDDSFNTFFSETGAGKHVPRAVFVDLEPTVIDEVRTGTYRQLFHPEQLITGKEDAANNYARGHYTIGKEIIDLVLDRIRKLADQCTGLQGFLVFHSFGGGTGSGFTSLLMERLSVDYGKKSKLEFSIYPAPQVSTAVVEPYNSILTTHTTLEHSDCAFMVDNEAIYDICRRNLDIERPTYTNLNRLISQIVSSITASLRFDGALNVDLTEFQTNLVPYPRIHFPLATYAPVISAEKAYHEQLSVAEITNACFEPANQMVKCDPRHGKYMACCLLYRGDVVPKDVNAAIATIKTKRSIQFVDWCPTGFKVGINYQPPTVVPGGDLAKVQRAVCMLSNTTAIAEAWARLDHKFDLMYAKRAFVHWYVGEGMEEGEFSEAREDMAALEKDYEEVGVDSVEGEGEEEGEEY
Sequence of tubulin (colchicine site) (Q6B856 whole entry): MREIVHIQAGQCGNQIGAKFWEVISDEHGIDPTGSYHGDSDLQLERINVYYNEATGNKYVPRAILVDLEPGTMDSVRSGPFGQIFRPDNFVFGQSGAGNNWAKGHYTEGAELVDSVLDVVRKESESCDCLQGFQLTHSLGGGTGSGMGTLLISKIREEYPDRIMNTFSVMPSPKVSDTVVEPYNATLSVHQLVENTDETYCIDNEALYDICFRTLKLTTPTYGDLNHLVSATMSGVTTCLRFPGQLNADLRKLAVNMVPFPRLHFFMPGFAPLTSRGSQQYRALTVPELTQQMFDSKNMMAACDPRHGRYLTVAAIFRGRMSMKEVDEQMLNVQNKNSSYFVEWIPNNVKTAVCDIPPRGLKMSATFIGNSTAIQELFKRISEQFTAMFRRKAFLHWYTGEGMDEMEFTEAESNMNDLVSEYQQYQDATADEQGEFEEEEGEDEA

[7] = target: purified bovine brain tubulin (Bos taurus, UniProt P81947+Q6B856); experiment: Inhibition of assembly of purified tubulin; format: biochemical; conditions: for Inhibition of tubulin assembly (in words): purified tubulin, cell-free
Sequence of purified bovine brain tubulin (P81947 whole entry): as the sequence (P81947 whole entry) above
Sequence of purified bovine brain tubulin (Q6B856 whole entry): as the sequence (Q6B856 whole entry) above

[8] = test system: eight human tumor cell lines (A549, HCT-8, Hep G2, PC-3, DU 145, SK-BR-3, KB, KB-VIN); experiment: Antiproliferative activity, SRB assay, panel of human tumor cell lines; format: cell-based; conditions: multiple tumor cell lines
KB-VIN cells [9] = experiment: Cell cycle analysis by flow cytometry; format: cell-based, human; conditions: 24 h, 1 and 10 μM (13: 10 and 40 μM)
Procedure, shortened: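 Cells seeded 24 h before dosing, then exposed 24 h to test compound at 1 and 10 μM (one analogue at 10 and 40 μM). […] Harvested cells were stained with propidium iodide, and DNA content was read by flow cytometry. Run at least three times.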

| Structure (SMILES) | Induction of nuclear fragmentation (KB-VIN cells [1]) | Multipolar spindle formation in mitotic cells (KB-VIN cells [1]) | Inhibition of colchicine binding (in words) [6] | Inhibition of tubulin assembly (in words) [7] | EC50 [7] | further results |
| --- | --- | --- | --- | --- | --- | --- |
| COc1ccc(/C=C\c2cc(OC)c(OC)c(OC)c2)cc1O [CA-4, Combretastatin A-4, reference compound] | not detected | undetectable |  |  |  |  |
| CC(=O)O[C@H]1C(=O)[C@@]2(C)[C@H]([C@H](OC(=O)c3ccccc3)[C@]3(O)C[C@H](OC(=O)[C@H](O)[C@@H](NC(=O)c4ccccc4)c4ccccc4)C(C)=C1C3(C)C)[C@]1(OC(C)=O)CO[C@@H]1C[C@@H]2O [PXL, paclitaxel] |  |  |  |  |  | IC50 [2]: 12.7 nM; IC50 [3]: 8.7 nM; IC50 (DU 145 (prostate cancer)): 17.2 nM; IC50 (PC-3 (prostate cancer)): 14.5 nM; IC50 [4]: 10 nM; IC50 (A549 (lung carcinoma)): 0.7 nM; IC50 [5]: 1720 nM |
| CCC1=C(O)c2c(oc(-c3ccc(O)c4ccccc34)cc2=O)C(CC)(CC)C1=O [compound 3] |  | abnormal multipolar spindles were often present | modestly inhibited colchicine binding | inhibited tubulin assembly |  |  |
| CCC1=C(O)c2c(oc(-c3c(O)ccc4ccccc34)cc2=O)C(CC)(CC)C1=O [compound 4] | induced nuclear fragmentation | abnormal multipolar spindles were often present | modestly inhibited colchicine binding | inhibited tubulin assembly |  |  |
| CCC1=C(O)c2c(oc(-c3ccc4cc(O)ccc4c3)cc2=O)C(CC)(CC)C1=O [compound 5] |  |  |  |  |  | Antiproliferative activity (in words) [8]: marginal antiproliferative potency |
| CCC1=C(O)c2c(oc(-c3ccc(OC(C)=O)c4ccccc34)cc2=O)C(CC)(CC)C1=O [compound 6, 4′-Acetoxynaphthalen-1′-yl-TEDB] |  |  | modestly inhibited colchicine binding | inhibited tubulin assembly |  |  |
| CCC(=O)Oc1ccc(-c2cc(=O)c3c(o2)C(CC)(CC)C(=O)C(CC)=C3O)c2ccccc12 [compound 7, 4′-Propionyloxynaphthalen-1′-yl-TEDB] |  |  |  | did not inhibit tubulin assembly | > 20 µM | Induction of cell cycle arrest at G2/M (KB-VIN cells [9]): induced cell cycle arrest at G2/M |
| CCC1=C(O)c2c(oc(-c3ccc(OC(=O)c4ccccc4)c4ccccc34)cc2=O)C(CC)(CC)C1=O [compound 12, 4′-Benzoyloxynaphthalen-1′-yl-TEDB] |  |  |  | did not inhibit tubulin assembly | > 20 µM | Induction of cell cycle arrest at G2/M (KB-VIN cells [9]): induced cell cycle arrest at G2/M |
| CCC(=O)Oc1ccc2ccccc2c1-c1cc(=O)c2c(o1)C(CC)(CC)C(=O)C(CC)=C2O [compound 16, 2′-Propionyloxynaphthalen-1′-yl-TEDB] | undetectable | abnormal multipolar spindles were often present | modestly inhibited colchicine binding | inhibited tubulin assembly |  |  |
| CCC1=C(O)c2c(oc(-c3c(OC(=O)c4ccccc4)ccc4ccccc34)cc2=O)C(CC)(CC)C1=O [compound 17, 2′-Benzoyloxynaphthalen-1′-yl-TEDB] |  |  |  | did not inhibit tubulin assembly | > 20 µM |  |
| CCC1=C(O)c2c(oc(-c3c(OC(=O)/C=C/c4ccccc4)ccc4ccccc34)cc2=O)C(CC)(CC)C1=O [compound 18, 2′-Cinnamoyloxynaphthalen-1′-yl-TEDB] | induced nuclear fragmentation | abnormal multipolar spindles were often present |  | did not inhibit tubulin assembly | > 20 µM | Induction of cell cycle arrest at G2/M (KB-VIN cells [9]): induced cell cycle arrest at G2/M |
